For experiment [1], the system named is ZR-75-1. Kind of experiment: Cytotoxicity against human ZR-75-1 cells assessed as inhibition of cell viability incubated for 72 hrs by MTS assay. Type of experiment: functional, cell-based. An outline of the steps:
(§1)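 Untreated cells were seeded at 5,000 cells/well in 96-well plates and run as the control. They were exposed in triplicate for 72 h to graded doxorubicin, bleomycin, cisplatin, paclitaxel or methotrexate (nmol/L range). Viability was read by MTS assay and IC50 was calculated.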

Experiment [2] relates to T47D. Kind of experiment: Cytotoxicity against human T47D cells assessed as inhibition of cell viability incubated for 72 hrs by MTS assay. Type of experiment: functional, cell-based. An outline of the steps:
as §1

Experiment [3] has as its system T47D. Kind of experiment: Induction of cell cycle arrest in human T47D cells at 5 umol/L preincubated for 24 hrs followed by extensive compound washout and subsequent culturing in compound-free media measured for 60 to 120 mins by immunofluorescence staining based analysis. Type of experiment: functional. The note with it: dose 5.0 µmol/L. Put shortly: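 T-47D cells were treated at 37°C with 5 µmol/L for 24 h, washed extensively, then cultured in DMEM with 10% FBS for 30, 60 and 120 min. α- and γ-tubulin were detected by immunofluorescence with DAPI, imaged at 400×. The control was a 24 h preincubation with 5 µmol/L RO-3306. One of 2 experiments.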

In experiment [4] the target is Hepatocyte growth factor receptor (Homo sapiens, UniProt P08581). Kind of experiment: Inhibition of MET (unknown origin).
Sequence of Hepatocyte growth factor receptor (P08581 whole entry): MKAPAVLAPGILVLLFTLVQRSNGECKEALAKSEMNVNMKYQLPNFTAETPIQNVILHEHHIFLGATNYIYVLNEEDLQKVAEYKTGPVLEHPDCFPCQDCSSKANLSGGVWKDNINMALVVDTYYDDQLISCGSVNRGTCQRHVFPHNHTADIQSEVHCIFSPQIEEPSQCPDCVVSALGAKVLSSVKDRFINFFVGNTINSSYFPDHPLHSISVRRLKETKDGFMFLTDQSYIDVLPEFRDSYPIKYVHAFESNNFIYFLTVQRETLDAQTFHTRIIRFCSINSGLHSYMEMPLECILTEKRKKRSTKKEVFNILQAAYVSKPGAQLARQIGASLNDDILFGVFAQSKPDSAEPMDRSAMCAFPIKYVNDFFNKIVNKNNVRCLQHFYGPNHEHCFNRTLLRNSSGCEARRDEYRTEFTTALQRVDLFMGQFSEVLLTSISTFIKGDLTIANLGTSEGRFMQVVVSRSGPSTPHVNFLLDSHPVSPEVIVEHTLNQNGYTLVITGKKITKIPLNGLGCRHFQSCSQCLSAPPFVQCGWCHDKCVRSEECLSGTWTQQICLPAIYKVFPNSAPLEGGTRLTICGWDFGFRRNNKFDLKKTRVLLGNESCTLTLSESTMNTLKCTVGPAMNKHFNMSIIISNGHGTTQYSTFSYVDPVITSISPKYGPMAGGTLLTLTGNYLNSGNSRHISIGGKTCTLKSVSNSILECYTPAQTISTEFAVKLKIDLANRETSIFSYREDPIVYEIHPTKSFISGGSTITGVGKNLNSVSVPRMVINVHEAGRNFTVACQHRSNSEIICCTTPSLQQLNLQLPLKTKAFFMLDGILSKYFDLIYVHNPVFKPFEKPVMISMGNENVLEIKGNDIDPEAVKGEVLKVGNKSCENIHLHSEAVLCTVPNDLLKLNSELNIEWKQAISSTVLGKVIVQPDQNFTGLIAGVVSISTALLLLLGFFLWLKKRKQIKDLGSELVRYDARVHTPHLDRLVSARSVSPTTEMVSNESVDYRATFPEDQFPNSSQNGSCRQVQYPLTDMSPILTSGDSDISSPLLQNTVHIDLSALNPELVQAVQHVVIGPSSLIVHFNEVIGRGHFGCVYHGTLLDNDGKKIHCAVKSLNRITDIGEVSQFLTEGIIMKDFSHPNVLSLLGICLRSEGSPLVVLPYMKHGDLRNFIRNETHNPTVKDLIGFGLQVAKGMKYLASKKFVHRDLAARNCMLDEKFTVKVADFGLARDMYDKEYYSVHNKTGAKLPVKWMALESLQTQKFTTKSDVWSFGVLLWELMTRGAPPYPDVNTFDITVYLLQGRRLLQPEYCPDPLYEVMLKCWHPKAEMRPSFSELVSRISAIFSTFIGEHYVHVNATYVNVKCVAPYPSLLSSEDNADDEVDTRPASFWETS
Experiment [5] concerns the target Macrophage-stimulating protein receptor (Homo sapiens, UniProt Q04912). Kind of experiment: Inhibition of RON (unknown origin).
Experiment [6] has as its system T47D. Description: Induction of polyploidy in human T47D cells at 5 uM incubated for 72 hrs by microscopic analysis. Type of experiment: functional, cell-based. Put shortly: (§2)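 Cells stained with Hema-3 and photographed under a light microscope with CCD camera. Polyploid cells scored as percent of the population.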
Experiment [7] has as its system ZR-75-1. Description: Induction of polyploidy in human ZR-75-1 cells at 5 uM incubated for 72 hrs by microscopic analysis. Type of experiment: functional, cell-based. An outline of the steps:
as §2

The test system of experiment [8] is MCF7. Description: Induction of polyploidy in human MCF7 cells at 5 uM incubated for 72 hrs by microscopic analysis. Type of experiment: functional, cell-based. An outline of the steps: as §2

pIC50: −log10 of the molar value. Active and inactive are the calls of the source. The calls are words filed in the database; no cut-off is given here.

The term pIC50 denotes the negative decadic logarithm of the IC50, by convention in mol/L.

Sequence of Macrophage-stimulating protein receptor (Q04912 25-304 limits assumed): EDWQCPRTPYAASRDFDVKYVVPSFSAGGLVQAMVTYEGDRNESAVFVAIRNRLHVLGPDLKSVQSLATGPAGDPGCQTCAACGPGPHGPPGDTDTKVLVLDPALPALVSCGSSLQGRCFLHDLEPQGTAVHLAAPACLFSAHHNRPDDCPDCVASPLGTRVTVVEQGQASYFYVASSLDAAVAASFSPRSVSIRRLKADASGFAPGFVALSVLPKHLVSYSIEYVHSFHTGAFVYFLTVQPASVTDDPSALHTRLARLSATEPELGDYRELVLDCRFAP
Sequence of Macrophage-stimulating protein receptor (Q04912 310-1400 limits assumed): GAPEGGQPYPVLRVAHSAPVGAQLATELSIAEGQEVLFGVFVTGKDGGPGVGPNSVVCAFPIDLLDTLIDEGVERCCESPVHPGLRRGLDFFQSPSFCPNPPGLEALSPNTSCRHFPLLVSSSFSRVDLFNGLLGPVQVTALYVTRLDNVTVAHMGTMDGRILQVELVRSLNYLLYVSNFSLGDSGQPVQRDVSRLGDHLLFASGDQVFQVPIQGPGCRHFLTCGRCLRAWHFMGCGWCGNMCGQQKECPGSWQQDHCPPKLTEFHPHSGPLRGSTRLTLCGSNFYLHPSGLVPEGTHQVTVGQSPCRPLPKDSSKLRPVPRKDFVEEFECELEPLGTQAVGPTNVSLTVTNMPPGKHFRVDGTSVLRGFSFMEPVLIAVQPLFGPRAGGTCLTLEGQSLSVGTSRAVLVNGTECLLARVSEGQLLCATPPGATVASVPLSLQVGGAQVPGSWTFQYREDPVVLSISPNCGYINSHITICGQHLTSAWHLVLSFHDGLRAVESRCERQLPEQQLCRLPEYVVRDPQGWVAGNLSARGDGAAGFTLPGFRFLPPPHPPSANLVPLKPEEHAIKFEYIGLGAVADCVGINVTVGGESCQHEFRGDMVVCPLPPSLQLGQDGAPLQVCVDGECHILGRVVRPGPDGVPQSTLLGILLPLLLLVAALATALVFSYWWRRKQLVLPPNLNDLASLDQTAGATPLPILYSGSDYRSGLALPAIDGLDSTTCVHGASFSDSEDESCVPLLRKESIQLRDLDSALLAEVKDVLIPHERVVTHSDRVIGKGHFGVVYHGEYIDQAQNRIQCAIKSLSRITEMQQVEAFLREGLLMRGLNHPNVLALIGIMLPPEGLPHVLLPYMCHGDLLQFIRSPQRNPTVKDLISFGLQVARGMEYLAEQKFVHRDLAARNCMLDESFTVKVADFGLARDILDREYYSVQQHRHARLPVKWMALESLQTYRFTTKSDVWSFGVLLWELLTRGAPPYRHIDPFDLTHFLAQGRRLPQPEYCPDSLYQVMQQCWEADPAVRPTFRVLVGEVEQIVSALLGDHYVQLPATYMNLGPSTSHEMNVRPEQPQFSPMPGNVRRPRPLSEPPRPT

For the molecule `CN(Cc1cnc2nc(N)nc(N)c2n1)c1ccc(C(=O)N[C@@H](CCC(=O)O)C(=O)O)cc1` [METHOTREXATE], the negative logarithm of the IC50 (pIC50) was 7.18 in experiment [1] (Homo sapiens, ZR-75-1, 72 h) and 7.19 in experiment [2] (Homo sapiens, T47D, 72 h).
In the case of `O=C1N=C(NCc2cccs2)S/C1=C\c1ccc2ncccc2c1`, the result in experiment [3] was inactive.
Turning to `COc1ccc2c(Oc3ccc(NC(=O)c4c(C)n(CC(C)(C)O)n(-c5ccccc5)c4=O)cc3F)ccnc2c1`, the results for the negative logarithm of the IC50 (pIC50) in experiment [4] and in experiment [5] were 8.40 and 8.05, respectively. Besides, the outcome in experiment [6], in experiment [7] and in experiment [8] was inactive.
In the case of BLEOMYCIN, the negative logarithm of the IC50 (pIC50) is 6.78 in experiment [1] (zr-75-1) and 6.89 in experiment [2] (t47d).
Take `CC(=O)O[C@H]1C(=O)[C@@]2(C)[C@H]([C@H](OC(=O)c3ccccc3)[C@]3(O)C[C@H](OC(=O)[C@H](O)[C@@H](NC(=O)c4ccccc4)c4ccccc4)C(C)=C1C3(C)C)[C@]1(OC(C)=O)CO[C@@H]1C[C@@H]2O` [PACLITAXEL]: the pIC50 in experiment [1] (Homo sapiens, ZR-75-1, 72 h) is 8.21; in experiment [2] (Homo sapiens, T47D, 72 h) it was 8.40.
As for `Cc1[nH]c(/C=C2\C(=O)Nc3ccc(S(=O)(=O)Cc4c(Cl)cccc4Cl)cc32)c(C)c1C(=O)N1CCC[C@@H]1CN1CCCC1`, the result in experiment [6], in experiment [7] and in experiment [8] was inactive.
For `COc1cccc2c1C(=O)c1c(O)c3c(c(O)c1C2=O)C[C@@](O)(C(=O)CO)C[C@@H]3O[C@H]1C[C@H](N)[C@H](O)[C@H](C)O1` [DOXORUBICIN], the negative logarithm of the IC50 (pIC50) is 6.34 in experiment [1] (Homo sapiens, ZR-75-1, 72 h) and 6.58 in experiment [2] (Homo sapiens, T47D, 72 h).

(Values after ChEMBL document CHEMBL5653613 (Mol Cancer Ther, 2013).)
